CYP2C9 act – human CYP2C9 activators, primary screen, biochemical, luminescence; Cytochrome P450 2C9 (Homo sapiens), P11712; recombinant CYP2C9, luciferin-H conversion; active compounds read high; factor 1 = untreated enzyme, 0 = blocked; activation factor at 5 µM; 96,000 compounds, 1.4% hits; AID 1024, 2008;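 active = activation factor of 2 or more for CYP2C9 at a 5 µM dose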;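 note: 0 = sulfaphenazole-blocked wells and 1 = vehicle-only wells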
Target sequence (P11712 whole entry, looked up): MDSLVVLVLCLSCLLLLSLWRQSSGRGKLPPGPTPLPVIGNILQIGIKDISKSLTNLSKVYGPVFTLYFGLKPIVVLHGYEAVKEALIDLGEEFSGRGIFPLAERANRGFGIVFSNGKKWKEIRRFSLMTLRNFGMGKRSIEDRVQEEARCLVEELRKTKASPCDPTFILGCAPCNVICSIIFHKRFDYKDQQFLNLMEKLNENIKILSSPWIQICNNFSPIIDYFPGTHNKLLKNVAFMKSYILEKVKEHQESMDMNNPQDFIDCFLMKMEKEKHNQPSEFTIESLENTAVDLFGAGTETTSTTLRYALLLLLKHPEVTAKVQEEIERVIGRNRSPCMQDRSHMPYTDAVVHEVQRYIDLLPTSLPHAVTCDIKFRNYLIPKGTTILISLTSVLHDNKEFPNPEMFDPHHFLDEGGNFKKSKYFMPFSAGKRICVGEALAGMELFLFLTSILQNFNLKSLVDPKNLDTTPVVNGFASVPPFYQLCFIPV
Cav32 inh – Cav3.2 calcium influx blockers – cell-based, Fluo-4 calcium fluorescence, FDSS, MLSMR library, primary screen | 100,000 compounds, 4% hits | AID 449739, 2010 | B-score at 10 µM | Cav3.2-expressing cells; active compounds read low;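 active = single-dose well whose peak fluorescence ratio is a statistical outlier from its plate by either plate-standardised score or position-corrected B-score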
CYP2C19 inh – blockers of cytochrome P450 2C19 activity – biochemical, luminescence, ADME assay, primary screen. inhibition, % at 5 µM. 96,000 compounds, 21% hits. P33261. AID 778, 2007. CYP2C19 Supersomes, luciferin-H EGE luminescence, 30 min;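 active = CYP2C19 inhibition above a set limit at 5 µM in the primary screen, cut at about 50% in these data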;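 note: plate controls were negative control wells for no effect and 2.5 mM tranylcypromine positive control for full effect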
Rev-RRE block – HIV-1 Rev-RRE binding inhibitors, primary screen, biochemical, FRET, protein-RNA interaction; P05866; Rev peptide-RRE RNA binding; inhibition, % at 8 µM; 97,000 compounds, 0.79% hits; AID 704, 2007;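 active = inhibition above the screen-wide mean plus 3 SD, cut at about 35% in these data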;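 note: 0% = median DMSO wells and 100% = median Neomycin B control wells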
Target sequence (P05866 whole entry, looked up): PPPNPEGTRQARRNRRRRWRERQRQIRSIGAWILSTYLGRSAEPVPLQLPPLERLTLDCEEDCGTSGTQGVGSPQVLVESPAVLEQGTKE
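Test system: labelled RRE RNA duplex and labelled Rev peptide. Times: 5 min compound–RNA preincubation, then 15 min with peptide, 25 °C. Doses: single-dose 8 µM. Measured by: FRET, excitation 480 nm, emission 540 nm donor and 671 nm acceptor. Measure: % inhibition of FRET ratio versus controls.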
CYP2C19 act – human CYP2C19 activators, primary screen, biochemical, luminescence. Cytochrome P450 2C19 (Homo sapiens), P33261. activation factor at 5 µM. recombinant CYP2C19, luciferin-H EGE luminescence; active compounds read high; 0 = fully inhibited enzyme, 1 = untreated enzyme. 96,000 tested, under 10 active;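 active = activation factor of at least 2 at 5 µM in the primary screen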;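 note: 0 = wells with 2.5 mM tranylcypromine and 1 = vehicle-only wells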
CYP2C9 inhib – blockers of cytochrome P450 2C9 activity – biochemical, luminescence, ADME assay, primary screen. P11712. CYP2C9 Supersomes, luciferin-H conversion. inhibition, % at 5 µM. 96,000 compounds, 20% hits. AID 777, 2007;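 active = blocking of liver enzyme CYP2C9 beyond about 50% at 5 µM, limit read from the data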
* hit, by the source's call; . = not tested or not shown; [ ] = dose if it differs, or a comment. Compounds with a hit are over-represented: about 27% of the library has one in this group of screens.

SMILES	CYP2C9 act	Cav32 inh	CYP2C19 inh	Rev-RRE block	CYP2C19 act	CYP2C9 inhib
CC(C)NC(=O)C1CCN(C(=O)c2cc3sccc3n2Cc2ccc(F)cc2)CC1	0.3	-0.446	56.5*	7.5	0.4	72.3*
O=C(Nc1cccc(O)c1)c1noc2c1CCc1ccccc1-2	1.9	-0.653	-9.5	10.3	1.1	-94.3
O=C(Nc1ccccc1C(=O)N1CCNCC1)c1ccco1	.	1.27	.	5.2	.	.
O=C(CS(=O)(=O)c1c[nH]c2ccccc12)N1CCCc2ccccc21	1.8	0.0136	94.2*	0.6	0.1	-81.2
COc1cc(C(=O)N2CCN=C2c2ccccc2)cc(OC)c1OC	1.1	0.215	41.2	0.4	0.6	-6.1
CC(C)(C)C(=O)/C=C/Nc1ccccc1O	1	-0.89	-0.3	5.9	1	-1.5
O=C(CC1SC(=Nc2ccccc2)N(CCCO)C1=O)Nc1ccc(Cl)cc1 (configuration not stated)	0.1	-3.41	73.0*	.	0.3	88.2*
C=CCc1cc(C)ccc1OCC(O)CN1CCN(c2ccccc2)CC1 (configuration not stated)	0.9	-4.62*	20.1	3.1	0.8	12.1
CCN(CC)c1ccc(C(=O)n2cnc3ccccc32)cc1	0.3	-3.49	84.7*	.	0.2	75.0*
O=C(Nc1cccc(C(F)(F)F)c1)c1n[nH]c(Cn2cncn2)n1	0.5	0.229	10.2	6.1	0.9	51.4*
Cc1nc2ccccc2n1CC(=O)OCC(=O)NCCc1ccccc1	1.2	0.642	-16.6	5.4	1.2	-15.1
O=C(Oc1ccc(Cl)cc1)N1CCCCC1	0.8	0.56	40.3	-3.1	0.6	17.6
CC(=O)NCCn1c(SCC(=O)c2ccccc2)nc2ccccc2c1=O	0.4	0.149	70.6*	-1.9	0.3	55.0*
O=c1c(/C=C(\O)c2ccccc2)nc2ccccc2n1-c1ccccc1	0.7	0.00668	45.7	98.2*[fluorescence artefact?]	0.5	34.0
CN1CCN(C(=O)/C(=C/c2ccccc2)c2ccccc2)CC1	0.9	0.289	33.5	1.1	0.7	8.6
CCOc1ccc(NC(=O)CSc2nc(C)c3c(c2C#N)CCCC3)cc1	1.1	0.47	4.2	-1.5	1	-8.3
CCCc1[nH]nc2c1C(CCc1ccccc1)C(C#N)=C(N)O2 (configuration not stated)	0.3	-0.217	76.7*	5.8	0.2	68.8*
Cc1cccc(C)c1OCC(=O)Nn1c(COc2ccccc2)nc2ccccc2c1=O	0.2	-0.442	12.6	2.4	0.9	76.1*
CCN(CCC(=O)Nc1ccc(Br)c(C)c1)Cc1ccccc1	0.4	0.0238	37.6	16.3	0.6	64.1*
Nc1nc(SCC(=O)N2CCCc3ccccc32)n(-c2ccccc2)n1	0.7	-0.24	74.6*	3.4	0.3	33.7
O=C(Cc1c[nH]c2ccccc12)Nc1nc2ccccc2[nH]1	0.4	-6.27*	54.1*	8.6	0.5	58.3*
CC(Oc1ccccc1F)C(=O)Nc1ccc2ccccc2c1 (configuration not stated)	.	-1.29	.	3.0	.	.
COC(=O)C(NC(C)=O)(Nc1nc2c(C)cc(C)cc2s1)C(F)(F)F (configuration not stated)	0	-4.3*	91.6*	3.2	0.1	99.3*
O=C(OCCn1cncn1)c1cc2ccccc2oc1=O	0.9	-0.568	16.5	4.0	0.8	12.5
COC(=O)c1ccccc1NC(=O)N1c2ccccc2CC1C (configuration not stated)	0.8	-1.64	11.5	16.7	0.9	22.3
SMILES	CYP2C9 act	Cav32 inh	CYP2C19 inh	Rev-RRE block	CYP2C19 act	CYP2C9 inhib
COc1cccc(N(C(=O)CNC(=O)c2ccco2)C(C(=O)NC2CCCC2)c2ccncc2)c1 (configuration not stated)	0.8	1.14	57.1*	5.5	0.4	20.4
CC1CCCC(C)N1c1nnc(NC(=O)c2cc(-c3ccc(Br)cc3)on2)s1 (configuration not stated)	0.3	.	52.0*	8.0	0.5	74.0*
O=C(NCC1CCCO1)c1ccc2c(=O)n(Cc3ccco3)c(SCC(=O)N3CCCC3)nc2c1 (configuration not stated)	0.5	1.08	2.3	3.9	1	49.3
O=C(CCc1nc2ccccc2c(=O)[nH]1)N1CCN(C/C=C/c2ccccc2)CC1	0.5	2.17	33.0	6.3	0.7	51.8*
CN(C)CCNC(=O)C(C(=O)c1ccc(F)cc1)n1ccccc1=O (configuration not stated)	0.9	-0.0242	11.1	-0.4	0.9	7.7
CCCS(=O)(=O)c1cn2cccc(N)c2c1S(=O)(=O)CCC	0.9	0.161	10.9	.	0.9	11.2
Cn1c(=O)oc2cc(S(=O)(=O)N3CCCC(C(=O)NC4CCCc5ccccc54)C3)ccc21 (configuration not stated)	0.4	0.811	6.8	-1.9	0.9	60.5*
N#Cc1c(NC(=O)CN2CCOCC2)oc(-c2ccccc2)c1-c1ccccc1	0.6	-3.06	12.0	7.0	0.9	44.6
CCCCn1c(SCC(=O)Nc2cc(C)on2)nc2ccccc2c1=O	0.9	0.938	18.1	1.4	0.8	9.7
CC(C)CNS(=O)(=O)c1ccc(S(=O)(=O)N2CCCN(Cc3ccccc3)C2)cc1	0.7	-0.933	50.0*	4.5	0.5	28.3
O=C(NCCCn1ccnc1)c1ccncc1	0.4	-0.171	44.9	4.8	0.6	56.7*
Cc1ccn2c(C(=O)c3ccc(Cl)cc3)cnc2c1	0.3	-0.748	79.4*	0.6	0.2	75.0*
CCc1nc2oc3ccccc3c(=O)c2c(=O)n1-c1ccccc1	1.3	0.0319	9.8	-3.7	0.9	-28.0
CCc1nnc(NC(=O)CSc2ncnc3c2cnn3-c2ccc(OC)cc2)s1	0.7	0.275	31.5	2.1	0.7	28.3
CCn1c(=O)cc(NC2=NCC(C)CN2c2cccc(Cl)c2)n(C)c1=O (configuration not stated)	0.7	1.22	12.4	.	0.9	34.4
Cc1ccc(NC(=S)NNC(=O)c2c([N+](=O)[O-])c(C)nn2C)cc1	1	-0.334	-27.0	-8.0	1.3	3.4
O=C(CN1C(=O)COc2ccccc21)N(Cc1ccc2c(c1)OCO2)CC1CCCO1 (configuration not stated)	0.9	1.03	13.7	4.8	0.9	14.3
COc1ccccc1CNC(=O)c1c(N)n(CCCN2CCOCC2)c2nc3ccccc3nc12	0.7	.	32.3	4.1	0.7	33.8
Cc1ccccc1NC(=O)CSc1nc2ccccc2o1	0.9	0.28	59.0*	3.2	0.4	10.3
O=C(CN1CCCCC1)Nc1cccc([N+](=O)[O-])c1	1	0.388	-2.6	9.8	1	-3.9
CCCS(=O)(=O)N1CCN(S(=O)(=O)c2ccccc2)CC1	0.4	1.07	60.6*	7.2	0.4	56.0*

High-throughput results from PubChem.
